Results pooled from the literature.
Lines come from different studies, so protocols differ.

SMILES | species | matrix | route | dose | setting | quantity | result
C=CC(=O)N1CC2CC(n3nc(-c4ccc(C(=O)Nc5ccccn5)cc4)c4c(N)ncnc43)CC2C1 (stereo not drawn) | SCID mouse | plasma | oral | 1 mg/kg | – | AUC(0-t) | 175 ng·h/mL
COc1ccc2nccc(N3CCc4c(cc(Cn5ccnc5)cc4-c4cn(C)nc4C(F)(F)F)C3=O)c2c1 | male CD-1 mouse | plasma | intravenous | 3 mg/kg | – | AUC(0-t) | 1840 ng·h/mL
CNC(=O)[C@H](Cc1c[nH]cn1)NC(=O)CN(CCCc1ccccc1)CC(=O)O | male C57BL/6 mouse | plasma | intraperitoneal | 30 mg/kg | – | AUC | 3600 ng·h/mL
CC[C@H](C)[C@@H]1NC(=O)[C@@](C)(NC(=O)[C@H](CCCNC(=N)N)NC(=O)[C@H](CC(C)C)NC(=O)[C@@H](NC(=O)[C@H](CCC(N)=O)NC(=O)[C@H](CC(C)C)NC(C)=O)[C@@H](C)O)CCCC=CCCC[C@@](C)(C(=O)N[C@@H](CC(C)C)C(=O)N[C@@H](Cc2ccc3ccccc3c2)C(N)=O)NC(=O)[C@H](CCCNC(=N)N)NC(=O)[C@H](CCC(N)=O)NC1=O | male BALB/c mouse | plasma | intravenous | 5 mg/kg | – | AUC(0-inf) | 126000 ng·h/mL
CCc1cc(C(=O)NC)c2nccc(N3CCc4c(cc(Cn5ccnc5)cc4-c4cn(C)nc4C(F)(F)F)C3=O)c2c1 | male CD-1 mouse | plasma | oral | 150 mg/kg | – | AUC(0-inf) | 527000 ng·h/mL
NC[C@@H]1O[C@H](O[C@H]2[C@@H](O)[C@H](O[C@@H]3[C@@H](O)[C@H](N)C[C@H](N)[C@H]3O[C@H]3O[C@H](CO)[C@@H](O)[C@H](O)[C@H]3N)O[C@@H]2CO)[C@H](N)[C@@H](O)[C@@H]1O | male BALB/c mouse | plasma | oral | 500 mg/kg | – | AUC | 3400 ng·h/mL
CC(C)(C)c1ccc(O)c(CN(Cc2cc(C(C)(C)C)ccc2O)C2CCC(NC(N)=O)CC2)c1 (stereo not drawn) | male C57BL/6 mouse | plasma | oral | 10 mg/kg | single dose | AUC(0-inf) | 6620 ng·h/mL
CC(C)(O)c1cn(-c2ccc(-c3cc(F)c(CO)c(S(C)(=O)=O)c3)cc2)c(C(C)(C)c2cccc(F)c2Cl)n1 | male C57BL/6 mouse | serum | oral | 10 mg/kg | – | AUC | 6.9 µM·h
CC(C)Oc1c(NC(=O)c2ccc(NC(=O)[C@H](CC(N)=O)NC(=O)c3ccc(NC(=O)c4ccc(C#N)cc4)cc3)cc2)ccc(C(=O)Nc2ccc(C(=O)O)cc2)c1O | male CD-1 mouse | plasma | subcutaneous | 5 mg/kg | single dose | AUC | 517 ng·h/mL
Cc1ccc2cncc(N3CCc4c(cc(Cn5ccnc5)cc4-c4cn(C)nc4C(F)(F)F)C3=O)c2c1 | male CD-1 mouse | plasma | intravenous | 3 mg/kg | – | AUC(0-t) | 3840 ng·h/mL
CNC(=O)[C@H](Cc1c[nH]cn1)NC(=O)CN(CCCc1ccccc1)CC(=O)OC | male C57BL/6 mouse | plasma | intraperitoneal | 30 mg/kg | – | AUC | 1000 ng·h/mL
COc1ccc(C(O)COc2ccc(-c3csc(-c4ccc(OCC(O)c5ccc(OC)c(OC)c5)cc4)n3)cc2)cc1OC (stereo not drawn) | C57BL/6 mouse | plasma | oral | 30 mg/kg | – | AUC(0-t) | 34000 ng·h/mL
Cc1nc(-c2cnc(NC(C)C)n(C)c2=O)ccc1Oc1ccnc(-c2cnn(C)c2)c1 | female mouse | plasma | oral | 30 mg/kg | single dose | AUC(0-t) | 179000 ng·h/mL
CC(C)(O)c1cn(-c2ccc(-c3ccc(CO)c(S(C)(=O)=O)c3)cc2)c(Cc2ccccc2Cl)n1 | male C57BL/6 mouse | serum | oral | 10 mg/kg | – | AUC | 13 µM·h
OC[C@H]1O[C@@H](c2ccc(Cl)c(Cc3ccc(O[C@H]4CCOC4)cc3)c2)[C@H](O)[C@@H](O)[C@@H]1O | CD-1 mouse | plasma | oral | 10 mg/kg | – | AUC | 741 ng·h/mL
